The values that follow come from ChEMBL document CHEMBL4373668, “Bivalent AMPA receptor positive allosteric modulators of the bis(pyrimidine) series” (Medchemcomm, 2019).

In test [1] the target is T1, Glutamate receptor ionotropic, AMPA (Rattus norvegicus) (UniProt P19491+P19492+P19493+P19490). Briefly: Positive allosteric modulation of rat Purkinje neuron AMPA receptor assessed as change in kainate-induced current at 10^-11 M measured for 2 mins by patch clamp assay (rvb = 100%). In outline:
(§1)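 Purkinje neurons were freshly isolated from the cerebellum of 12–16-day-old rat pups by protease/collagenase digestion at 34°C under O₂. Whole-cell patch clamp was used, with compounds given by fast perfusion in extracellular saline at pH 7.32. Kainic acid (20 µM) was applied three times per concentration, 2 min apart, with a 3-min washout between concentrations. Current amplitude was normalized to the KA control (100%), using 4–7 neurons per concentration.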

The target in test [2] is T1, Glutamate receptor ionotropic, AMPA (Rattus norvegicus). Briefly: Positive allosteric modulation of rat Purkinje neuron AMPA receptor assessed as change in kainate-induced current at 10^-9 M measured for 2 mins by patch clamp assay (rvb = 100%). The method in brief:
as §1
(In general: In patch-clamp work, channel activity is measured electrically.)

Test [3] has the same target. Briefly: Positive allosteric modulation of rat Purkinje neuron AMPA receptor assessed as change in kainate-induced current at 10^-7 M measured for 2 mins by patch clamp assay (rvb = 100%). In outline:
as §1

For test [4] the target is unchanged. The test can be described thus: Positive allosteric modulation of rat Purkinje neuron AMPA receptor assessed as change in kainate-induced current at 10^-6 M measured for 2 mins by patch clamp assay (rvb = 100%). In outline: as §1
The target is the same in test [5]. The test can be described thus: Positive allosteric modulation of rat Purkinje neuron AMPA receptor assessed as change in kainate-induced current at 10^-8 M measured for 2 mins by patch clamp assay (rvb = 100%). In outline:
as §1

The target is the same in test [6]. The test can be described thus: Positive allosteric modulation of rat Purkinje neuron AMPA receptor assessed as change in kainate-induced current at 10^-10 M measured for 2 mins by patch clamp assay (rvb = 100%). In outline:
as §1

The target is the same in test [7]. The test can be described thus: Positive allosteric modulation of rat Purkinje neuron AMPA receptor assessed as change in kainate-induced current at 10^-12 M measured for 2 mins by patch clamp assay (rvb = 100%). The method in brief: as §1
For test [8] the target is unchanged. Briefly: Positive allosteric modulation of rat Purkinje neuron AMPA receptor assessed as change in kainate-induced current at 3 x 10^-5 M measured for 2 mins by patch clamp assay (rvb = 100%).
Test [9] has the same target. The test can be described thus: Positive allosteric modulation of rat Purkinje neuron AMPA receptor assessed as change in kainate-induced current at 10^-5 M measured for 2 mins by patch clamp assay (rvb = 100%).

Each structure is given as a SMILES string.

As for `c1cc(Oc2nc(C3CC3)nc3c2CCCC3)ccc1Oc1nc(C2CC2)nc2c1CCCC2`, the Activity came out at 100% in test [1]; 95% in [2]; 97% in [3]; 96% in test [4]; 96% in [5]; 100% in test [6].

For `CC(C)c1nc2c(c(Oc3ccc(Oc4nc(C(C)C)nc5c4CCCC5)cc3)n1)CCCC2`, the Activity worked out at 84% in test [1]; 82% in test [2]; 98% in test [3]; 92% in test [5]; 100% in test [7]; 72% in test [6].

With `CC(C)(C)c1nc2c(c(Oc3ccc(Oc4nc(C(C)(C)C)nc5c4CCCC5)cc3)n1)CCCC2`, the Activity came to 100% in test [1]; 120% in [2]; 133% in test [3]; 145% in [4]; 125% in test [5]; 108% in test [6].

As for `NS(=O)(=O)c1cc2c(cc1Cl)NC(C1CC3C=CC1C3)NS2(=O)=O` (stereo not given), the Activity came to 560% in [8], 235% in test [9], 100% in [3] and 145% in test [4].

In the case of `CCc1nc2c(c(Oc3ccc(Oc4nc(CC)nc5c4CCCC5)cc3)n1)CCCC2`, the Activity came to 117% in test [1]; 155% in [2]; 100% in test [3]; 128% in test [5]; 100% in test [7]; 126% in test [6].

With `Cc1nc2c(c(Oc3ccc(Oc4nc(C)nc5c4CCCC5)cc3)n1)CCCC2`, the Activity in [1] amounted to 132%; in [2] it was 170%; in test [3] it was 85%; in test [4], 78%; in test [5], 123%; in test [7] it was 108%. Besides, the Activity in test [6] was 143%.
